Measurements as given in ChEMBL document CHEMBL1131103, “Synthesis and biological evaluation of 2-acyl analogues of paclitaxel (Taxol)” (J Med Chem, 1998).

Legend:
[1] = tested on: Panel colon (Carcinoma cell lines); assay: Cytotoxic activity was measured against human colon carcinoma cell lines; assay type: functional, cell-based
Method in brief: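 HCT116 colon carcinoma monolayers in 96-well plates, 48 h at 37 °C under 5% CO₂. Cell protein measured. IC₅₀ = concentration giving 50% inhibition of the increase in cell protein.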

Burkitts lymphoma cell = assay: Cytotoxic activity against was measured human Burkitt lymphoma cell lines.; assay type: functional, cell-based
Method in brief: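 CA46 Burkitt lymphoma cells in 5.0-mL suspension culture, counted after 24 h at 37 °C under 5% CO₂. IC₅₀ = drug concentration halving the increase in cell number. Highest concentration 100 nM. At least two independent experiments.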

Bos taurus [2] = species: Bos taurus; assay: Polymerizing activity of tubulin in glutamate against bovine brain tubulin homogenate was measured at 0.4 M concentrations; assay type: functional
Method in brief: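 Purified, electrophoretically homogeneous bovine brain tubulin assembled at room temperature without GTP or Mg²⁺ in 0.4 M monosodium glutamate (from 2 M stock, pH 6.6). Polymer pelleted by centrifugation. IC₅₀ = drug concentration lowering supernatant protein by 50% versus no-drug control. Up to 40 µM. At least three independent experiments, or at least two where IC₅₀ exceeded 40 µM.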

[3] = tested on: Panel ovarian (Carcinoma cell lines); assay: Cytotoxic activity was measured against human Ovarian carcinoma cell lines; assay type: functional, cell-based
Method in brief: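 Ovarian carcinoma line 1A9, a subclone of A2780, grown as monolayers in 96-well plates for 96 h at 37 °C, 5% CO₂. Cell protein quantitated (Skehan method). IC₅₀ = concentration inhibiting the increase in cell protein by 50%.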

ptx-10/22 = assay: Relative resistance was measured against human paclitaxel-resistant cell lines; assay type: functional, cell-based; settings: 1A9(PTX22)
Bos taurus [4] = species: Bos taurus; assay: Polymerizing activity of microtubule protein against the twice cycled microtubule protein; assay type: functional
Method in brief: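 Twice-cycled microtubule protein, stored in liquid nitrogen, at 1.0 mg/mL final in 0.1 M MES, 1 mM EGTA, 0.5 mM MgCl₂, pH 6.6, 37 °C, no GTP. Compound at 2.5, 5.0 and 10 µM. Absorbance read every 10 s and initial linear slopes taken. EC0.01 = interpolated concentration giving an initial slope of 0.01 A unit/min.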

Bos taurus [5] = species: Bos taurus; assay: Polymerizing activity of tubulin in glutamate against bovine brain tubulin homogenate was measured at 0.8M concentrations; assay type: functional
Method in brief: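 Bovine brain tubulin, purified to electrophoretic homogeneity, in 0.8 M monosodium glutamate (from 2 M stock, pH 6.6), room temperature, no GTP. Polymer removed by centrifugation. IC₅₀ = concentration reducing supernatant protein by 50% relative to drug-free control. Maximum 40 µM. At least three independent experiments, or at least two for IC₅₀ over 40 µM.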

| SMILES | IC50 (Bos taurus [2]) | IC50 (Bos taurus [5]) | IC50 [1] | IC50 (Burkitts lymphoma cell) | IC50 [3] | relative resistance (ptx-10/22) | EC0.01 (relative to paclitaxel) (Bos taurus [4]) |
| --- | --- | --- | --- | --- | --- | --- | --- |
| COc1cccc(C(=O)O[C@H]2[C@@H]3[C@]4(OC(C)=O)CO[C@@H]4C[C@H](O)[C@@]3(C)C(=O)[C@H](OC(C)=O)C3=C(C)[C@@H](OC(=O)[C@H](O)[C@@H](NC(=O)c4ccccc4)c4ccccc4)C[C@]2(O)C3(C)C)c1 | 0.22 relative to paclitaxel | – | 0.35 relative to paclitaxel | 0.27 relative to paclitaxel | 0.095 relative to paclitaxel | 0.71 | 0.5 |
| CC(=O)O[C@H]1C(=O)[C@@]2(C)[C@H]([C@H](OC(=O)c3cccc(N=[N+]=[N-])c3)[C@]3(O)C[C@H](OC(=O)[C@H](O)[C@@H](NC(=O)c4ccccc4)c4ccccc4)C(C)=C1C3(C)C)[C@]1(OC(C)=O)CO[C@@H]1C[C@@H]2O | 0.2 relative to paclitaxel | – | 1.4 relative to paclitaxel | 0.17 relative to paclitaxel | 0.18 relative to paclitaxel | 0.27 | 0.37 |
| CC(=O)O[C@H]1C(=O)[C@@]2(C)[C@H]([C@H](OC(=O)c3cccc(C#N)c3)[C@]3(O)C[C@H](OC(=O)[C@H](O)[C@@H](NC(=O)c4ccccc4)c4ccccc4)C(C)=C1C3(C)C)[C@]1(OC(C)=O)CO[C@@H]1C[C@@H]2O | 0.63 relative to paclitaxel | – | 1.1 relative to paclitaxel | – | 0.32 relative to paclitaxel | 1.3 | 1 |
| CC(=O)O[C@H]1C(=O)[C@@]2(C)[C@H]([C@H](OC(=O)c3ccc(Cl)cc3)[C@]3(O)C[C@H](OC(=O)[C@H](O)[C@@H](NC(=O)c4ccccc4)c4ccccc4)C(C)=C1C3(C)C)[C@]1(OC(C)=O)CO[C@@H]1C[C@@H]2O | > 1.7 relative to paclitaxel | > 8.9 relative to paclitaxel | – | 1.3 relative to paclitaxel | 7.6 relative to paclitaxel | – | – |
| CC(=O)O[C@H]1C(=O)[C@@]2(C)[C@H]([C@H](OC(=O)c3cc([N+](=O)[O-])cc([N+](=O)[O-])c3)[C@]3(O)C[C@H](OC(=O)[C@H](O)[C@@H](NC(=O)c4ccccc4)c4ccccc4)C(C)=C1C3(C)C)[C@]1(OC(C)=O)CO[C@@H]1C[C@@H]2O | > 1.7 relative to paclitaxel | > 8.9 relative to paclitaxel | 3.1 relative to paclitaxel | 2.3 relative to paclitaxel | 20 relative to paclitaxel | – | 4.2 |
| CC(=O)O[C@H]1C(=O)[C@@]2(C)[C@H]([C@H](OC(=O)c3cc(F)cc(F)c3)[C@]3(O)C[C@H](OC(=O)[C@H](O)[C@@H](NC(=O)c4ccccc4)c4ccccc4)C(C)=C1C3(C)C)[C@]1(OC(C)=O)CO[C@@H]1C[C@@H]2O | 0.29 relative to paclitaxel | – | 0.36 relative to paclitaxel | – | 0.12 relative to paclitaxel | 1.1 | 0.6 |
| CC(=O)O[C@H]1C(=O)[C@@]2(C)[C@H]([C@H](OC(=O)c3ccccc3N=[N+]=[N-])[C@]3(O)C[C@H](OC(=O)[C@H](O)[C@@H](NC(=O)c4ccccc4)c4ccccc4)C(C)=C1C3(C)C)[C@]1(OC(C)=O)CO[C@@H]1C[C@@H]2O | 0.38 relative to paclitaxel | – | 0.36 relative to paclitaxel | – | 0.77 relative to paclitaxel | 0.67 | 0.7 |
| CC(=O)O[C@H]1C(=O)[C@@]2(C)[C@H]([C@H](OC(=O)c3cccc(F)c3)[C@]3(O)C[C@H](OC(=O)[C@H](O)[C@@H](NC(=O)c4ccccc4)c4ccccc4)C(C)=C1C3(C)C)[C@]1(OC(C)=O)CO[C@@H]1C[C@@H]2O | 1.2 relative to paclitaxel | 2.6 relative to paclitaxel | 0.45 relative to paclitaxel | – | 0.4 relative to paclitaxel | 0.96 | 0.7 |
| COc1cc(C(=O)O[C@H]2[C@@H]3[C@]4(OC(C)=O)CO[C@@H]4C[C@H](O)[C@@]3(C)C(=O)[C@H](OC(C)=O)C3=C(C)[C@@H](OC(=O)[C@H](O)[C@@H](NC(=O)c4ccccc4)c4ccccc4)C[C@]2(O)C3(C)C)cc(OC)c1OC | > 1.7 relative to paclitaxel | > 8.9 relative to paclitaxel | 110 relative to paclitaxel | > 3.3 relative to paclitaxel | > 48 relative to paclitaxel | – | 32 |
| CC(=O)O[C@H]1C(=O)[C@@]2(C)[C@H]([C@H](OC(=O)c3cccc(C(F)(F)F)c3)[C@]3(O)C[C@H](OC(=O)[C@H](O)[C@@H](NC(=O)c4ccccc4)c4ccccc4)C(C)=C1C3(C)C)[C@]1(OC(C)=O)CO[C@@H]1C[C@@H]2O | > 1.7 relative to paclitaxel | 6.7 relative to paclitaxel | 3 relative to paclitaxel | 0.67 relative to paclitaxel | 1.4 relative to paclitaxel | – | 1.3 |
| CC(=O)O[C@H]1C(=O)[C@@]2(C)[C@H]([C@H](OC(=O)c3ccc(Cl)c(Cl)c3)[C@]3(O)C[C@H](OC(=O)[C@H](O)[C@@H](NC(=O)c4ccccc4)c4ccccc4)C(C)=C1C3(C)C)[C@]1(OC(C)=O)CO[C@@H]1C[C@@H]2O | 0.41 relative to paclitaxel | – | 0.77 relative to paclitaxel | – | 1 relative to paclitaxel | 0.27 | 0.76 |
| CC(=O)O[C@H]1C(=O)[C@@]2(C)[C@H]([C@H](OC(=O)c3cccc(F)c3F)[C@]3(O)C[C@H](OC(=O)[C@H](O)[C@@H](NC(=O)c4ccccc4)c4ccccc4)C(C)=C1C3(C)C)[C@]1(OC(C)=O)CO[C@@H]1C[C@@H]2O | > 1.7 relative to paclitaxel | > 8.9 relative to paclitaxel | 0.55 relative to paclitaxel | – | 14 relative to paclitaxel | – | 0.8 |
| CC(=O)O[C@H]1C(=O)[C@@]2(C)[C@H]([C@H](OC(=O)c3cc(F)ccc3F)[C@]3(O)C[C@H](OC(=O)[C@H](O)[C@@H](NC(=O)c4ccccc4)c4ccccc4)C(C)=C1C3(C)C)[C@]1(OC(C)=O)CO[C@@H]1C[C@@H]2O | 0.29 relative to paclitaxel | – | 0.44 relative to paclitaxel | 0.67 relative to paclitaxel | 0.67 relative to paclitaxel | 0.57 | 0.34 |

More lines, main results first:

| IC50 (Bos taurus [2]) | IC50 (Bos taurus [5]) | SMILES | IC50 [1] | IC50 (Burkitts lymphoma cell) | IC50 [3] | relative resistance (ptx-10/22) | EC0.01 (relative to paclitaxel) (Bos taurus [4]) |
| --- | --- | --- | --- | --- | --- | --- | --- |
| > 1.7 relative to paclitaxel | 4.7 relative to paclitaxel | COc1cc(OC)cc(C(=O)O[C@H]2[C@@H]3[C@]4(OC(C)=O)CO[C@@H]4C[C@H](O)[C@@]3(C)C(=O)[C@H](OC(C)=O)C3=C(C)[C@@H](OC(=O)[C@H](O)[C@@H](NC(=O)c4ccccc4)c4ccccc4)C[C@]2(O)C3(C)C)c1 | 5.4 relative to paclitaxel | 1 relative to paclitaxel | 3.3 relative to paclitaxel | 0.57 | 2.6 |
| > 1.7 relative to paclitaxel | > 8.9 relative to paclitaxel | CC(=O)O[C@H]1C(=O)[C@@]2(C)[C@H]([C@H](OC(=O)c3ccc(O)cc3)[C@]3(O)C[C@H](OC(=O)[C@H](O)[C@@H](NC(=O)c4ccccc4)c4ccccc4)C(C)=C1C3(C)C)[C@]1(OC(C)=O)CO[C@@H]1C[C@@H]2O | 52 relative to paclitaxel | 3 relative to paclitaxel | 31 relative to paclitaxel | – | 19 |
| > 1.7 relative to paclitaxel | 2.7 relative to paclitaxel | CSc1cccc(C(=O)O[C@H]2[C@@H]3[C@]4(OC(C)=O)CO[C@@H]4C[C@H](O)[C@@]3(C)C(=O)[C@H](OC(C)=O)C3=C(C)[C@@H](OC(=O)[C@H](O)[C@@H](NC(=O)c4ccccc4)c4ccccc4)C[C@]2(O)C3(C)C)c1 | – | 1 relative to paclitaxel | 3.3 relative to paclitaxel | 0.52 | – |
| 0.2 relative to paclitaxel | – | COc1ccc(OC)c(C(=O)O[C@H]2[C@@H]3[C@]4(OC(C)=O)CO[C@@H]4C[C@H](O)[C@@]3(C)C(=O)[C@H](OC(C)=O)C3=C(C)[C@@H](OC(=O)[C@H](O)[C@@H](NC(=O)c4ccccc4)c4ccccc4)C[C@]2(O)C3(C)C)c1 | 0.14 relative to paclitaxel | 0.67 relative to paclitaxel | 0.12 relative to paclitaxel | 0.76 | 0.5 |
| > 1.7 relative to paclitaxel | > 8.9 relative to paclitaxel | COc1cccc(C(=O)O[C@H]2[C@@H]3[C@]4(OC(C)=O)CO[C@@H]4C[C@H](O)[C@@]3(C)C(=O)[C@H](OC(C)=O)C3=C(C)[C@@H](OC(=O)[C@H](O)[C@@H](NC(=O)c4ccccc4)c4ccccc4)C[C@]2(O)C3(C)C)c1OC | 59 relative to paclitaxel | > 3.3 relative to paclitaxel | > 48 relative to paclitaxel | – | > 270 |
| 0.91 relative to paclitaxel | – | CC(=O)O[C@H]1C(=O)[C@@]2(C)[C@H]([C@H](OC(=O)c3cc(Cl)cc(Cl)c3)[C@]3(O)C[C@H](OC(=O)[C@H](O)[C@@H](NC(=O)c4ccccc4)c4ccccc4)C(C)=C1C3(C)C)[C@]1(OC(C)=O)CO[C@@H]1C[C@@H]2O | 0.51 relative to paclitaxel | 0.67 relative to paclitaxel | 0.38 relative to paclitaxel | 0.48 | 0.44 |
| 0.3 relative to paclitaxel | – | CC(=O)O[C@H]1C(=O)[C@@]2(C)[C@H]([C@H](OC(=O)c3cccc(Cl)c3)[C@]3(O)C[C@H](OC(=O)[C@H](O)[C@@H](NC(=O)c4ccccc4)c4ccccc4)C(C)=C1C3(C)C)[C@]1(OC(C)=O)CO[C@@H]1C[C@@H]2O | 1.7 relative to paclitaxel | 0.67 relative to paclitaxel | 0.05 relative to paclitaxel | 2.9 | 0.92 |
| 0.24 relative to paclitaxel | – | CC(=O)O[C@H]1C(=O)[C@@]2(C)[C@H]([C@H](OC(=O)c3cccc(Br)c3)[C@]3(O)C[C@H](OC(=O)[C@H](O)[C@@H](NC(=O)c4ccccc4)c4ccccc4)C(C)=C1C3(C)C)[C@]1(OC(C)=O)CO[C@@H]1C[C@@H]2O | 0.32 relative to paclitaxel | – | 0.32 relative to paclitaxel | 0.42 | 0.8 |
